Assay results taken from ChEMBL document CHEMBL1123677, “Structure-activity studies of 5-[[4-(4,5-dihydro-2-oxazolyl) phenoxy]alkyl]-3-methylisoxazoles: inhibitors of picornavirus uncoating” (J Med Chem, 1987).
≈ marks a conversion by molar mass, not a printed value. Calls of active or inactive are those of the source. The calls are words filed in the database; no cut-off is given here.

What was measured:
rhinovirus A15 = experiment: Tested for antirhinoviral activity against the rhinovirus serotype 15; assay type: functional; conditions: Rhinovirus A
Procedure, shortened: (§1)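 Selected compounds were tested across a 15-serotype rhinovirus panel: the five secondary serotypes plus 10 more. An MIC was recorded for each serotype. MIC80, the concentration inhibiting 80% of serotypes tested, was also derived from this panel.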

rhinovirus A67 = experiment: Tested for antirhinoviral activity against the rhinovirus serotype 67; assay type: functional; conditions: Rhinovirus A; procedure, shortened: as §1
rhinovirus A30 = experiment: Tested for antirhinoviral activity against the rhinovirus serotype 30; assay type: functional; conditions: Rhinovirus A; procedure, shortened: as §1
rhinovirus A21 = experiment: Tested for antirhinoviral activity against the rhinovirus serotype 21; assay type: functional; conditions: Rhinovirus A; procedure, shortened: as §1
rhinovirus B6 = experiment: Tested for antirhinoviral activity against the rhinovirus serotype 6; assay type: functional; conditions: Rhinovirus B; procedure, shortened: as §1
Human rhinovirus sp. = experiment: Mean of MIC's was determined for the five types of virus like HRV-2, HRV-1A,HRV-22,HRV-41 and HRV-50; assay type: functional
Procedure, shortened: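 MIC measured by plaque reduction against HRV-2 first. The value is the mean of the MICs across these five serotypes.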

rhinovirus A1B [1] = experiment: Tested for antirhinoviral activity against the rhinovirus serotype 1B; IA is inactive; assay type: functional, organism-based; conditions: human rhinovirus type 1b; procedure, shortened: as §1
rhinovirus A2 [2] = experiment: Antirhinovirus activity was assessed and the maximum testable concentration that causes no apparent effects on the cell monolayers was determined against HRV-2 virus in vitro.; assay type: functional, human rhinovirus type 2
rhinovirus A22 = experiment: Tested for antirhinoviral activity against the rhinovirus serotype 22; assay type: functional; conditions: Rhinovirus A; procedure, shortened: as §1
rhinovirus B14 = experiment: Tested for antirhinoviral activity against the rhinovirus serotype 14; assay type: functional, human rhinovirus type 14; conditions: Rhinovirus B; procedure, shortened: as §1
rhinovirus A2 [3] = experiment: Tested for antirhinoviral activity against the rhinovirus serotype 2; assay type: functional, human rhinovirus type 2; conditions: Rhinovirus A; procedure, shortened: as §1
rhinovirus A2 [4] = experiment: Antiviral activity determined by ability to inhibit the HRV-2( human rhinovirus type -2) virus by plaque reduction assay in vitro; assay type: functional; conditions: Rhinovirus A
Procedure, shortened: (§2)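 Plaque reduction assay against human rhinovirus type 2 (HRV-2), following an earlier reported method. The value is the MIC, the minimum inhibitory concentration.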

rhinovirus A50 = experiment: Tested for antirhinoviral activity against the rhinovirus serotype 50; assay type: functional; conditions: Rhinovirus A; procedure, shortened: as §1
rhinovirus A41 = experiment: Tested for antirhinoviral activity against the rhinovirus serotype 41; assay type: functional; conditions: Rhinovirus A; procedure, shortened: as §1
rhinovirus A89 = experiment: Tested for antirhinoviral activity against the rhinovirus serotype 89; assay type: functional, human rhinovirus type 89; conditions: Rhinovirus A; procedure, shortened: as §1
Human rhinovirus 1A = experiment: Tested for antirhinoviral activity against the rhinovirus serotype 1A; assay type: functional; procedure, shortened: as §1
[5] = tested on: human rhinovirus (15-serotype panel); experiment: Antirhinovirus activity was determined by the ability to inhibit the growth of 80% of a panel of 15 human rhinovirus serotypes
rhinovirus B86 = experiment: Tested for antirhinoviral activity against the rhinovirus serotype 86; assay type: functional; conditions: Rhinovirus B; procedure, shortened: as §1
rhinovirus A25 [6] = experiment: Tested for antirhinoviral activity against the rhinovirus serotype 25; IA is inactive; assay type: functional, organism-based; procedure, shortened: as §1
rhinovirus A1B [7] = experiment: Tested for antirhinoviral activity against the rhinovirus serotype 1B; assay type: functional, human rhinovirus type 1b; conditions: Rhinovirus A; procedure, shortened: as §1
rhinovirus A25 [8] = experiment: Tested for antirhinoviral activity against the rhinovirus serotype 25; assay type: functional; conditions: Rhinovirus A; procedure, shortened: as §1
[9] = Partition coefficient (logP); assay type: physicochemical; conditions: octanol/water
rhinovirus A2 [10] = experiment: Antirhinovirus activity was determined by the ability to inhibit the HRV-2 (human rhinovirus type -2) virus by plaque reduction assay in vitro; assay type: functional; conditions: Rhinovirus A; procedure, shortened: as §2
rhinovirus A2 [11] = experiment: Antirhinovirus activity was determined by the ability to inhibit the HRV-2( human rhinovirus type -2) virus by plaque reduction assay in vitro; IA is inactive; assay type: functional, organism-based; procedure, shortened: as §2

Compound	MIC (rhinovirus A15)	MIC (rhinovirus A67)	MIC (rhinovirus A30)	MIC (rhinovirus A21)	MIC (rhinovirus B6)	MIC (Human rhinovirus sp.)	MTL (rhinovirus A2 [2])	MIC (rhinovirus A22)	MIC (rhinovirus B14)	MIC (rhinovirus A2 [3])	MIC (rhinovirus A2 [4])	MIC (rhinovirus A50)	MIC (rhinovirus A41)	MIC (rhinovirus A89)	MIC (Human rhinovirus 1A)	MIC80 [5]	MIC (rhinovirus B86)	MIC (rhinovirus A1B [7])	MIC (rhinovirus A25 [8])	logP [9]	further results
Cc1cc(CCCCCOc2ccc(C3=NCCO3)cc2)on1	1.5 µM (≈ 0.472 µg/mL)	2.4 µM (≈ 0.755 µg/mL)	0.3 µM (≈ 0.0943 µg/mL)	1.2 µM (≈ 0.377 µg/mL)	0.06 µM (≈ 0.0189 µg/mL)	5.2 µM (≈ 1.63 µg/mL)	9.9 µM	0.9 µM (≈ 0.283 µg/mL)	0.7 µM (≈ 0.22 µg/mL)	1.1 µM (≈ 0.346 µg/mL)	1.1 µM (≈ 0.346 µg/mL)	1.5 µM (≈ 0.472 µg/mL)	15 µM (≈ 4.72 µg/mL)	0.4 µM (≈ 0.126 µg/mL)	7 µM (≈ 2.2 µg/mL)	7 µM (≈ 2.2 µg/mL)	0.2 µM (≈ 0.0629 µg/mL)	–	–	–	MIC (rhinovirus A1B [1]): inactive; MIC (rhinovirus A25 [6]): inactive
Cc1cc(CCCCCOc2ccc(C3=NCCO3)cc2Br)on1	0.2 µM (≈ 0.0787 µg/mL)	0.2 µM (≈ 0.0787 µg/mL)	0.08 µM (≈ 0.0315 µg/mL)	0.01 µM (≈ 0.00393 µg/mL)	1.1 µM (≈ 0.433 µg/mL)	0.4 µM (≈ 0.157 µg/mL)	7.9 µM	0.05 µM (≈ 0.0197 µg/mL)	2 µM (≈ 0.787 µg/mL)	0.05 µM (≈ 0.0197 µg/mL)	–	0.1 µM (≈ 0.0393 µg/mL)	1.4 µM (≈ 0.551 µg/mL)	0.02 µM (≈ 0.00787 µg/mL)	0.5 µM (≈ 0.197 µg/mL)	1.4 µM (≈ 0.551 µg/mL)	1.4 µM (≈ 0.551 µg/mL)	0.1 µM (≈ 0.0393 µg/mL)	1.8 µM (≈ 0.708 µg/mL)	4.42	MIC (rhinovirus A2 [10]): 0.04 µM (≈ 0.0157 µg/mL)
Cc1cc(CCCCCOc2ccc(C3=NCCO3)cc2Cl)on1	0.2 µM (≈ 0.0698 µg/mL)	0.23 µM (≈ 0.0802 µg/mL)	0.07 µM (≈ 0.0244 µg/mL)	0.07 µM (≈ 0.0244 µg/mL)	0.6 µM (≈ 0.209 µg/mL)	1 µM (≈ 0.349 µg/mL)	8.9 µM	0.1 µM (≈ 0.0349 µg/mL)	2.4 µM (≈ 0.837 µg/mL)	0.06 µM (≈ 0.0209 µg/mL)	0.06 µM (≈ 0.0209 µg/mL)	0.2 µM (≈ 0.0698 µg/mL)	3.5 µM (≈ 1.22 µg/mL)	0.03 µM (≈ 0.0105 µg/mL)	1 µM (≈ 0.349 µg/mL)	1 µM (≈ 0.349 µg/mL)	0.9 µM (≈ 0.314 µg/mL)	0.2 µM (≈ 0.0698 µg/mL)	2.4 µM (≈ 0.837 µg/mL)	–	–
Cc1cc(CCCCOc2ccc(C3=NCCO3)cc2Cl)on1	–	–	–	–	–	1 µM (≈ 0.335 µg/mL)	9.3 µM	–	–	–	0.2 µM (≈ 0.067 µg/mL)	–	–	–	–	3.6 µM (≈ 1.21 µg/mL)	–	–	–	–	–
Cc1cc(CCCCCOc2ccc(C3=NCCO3)cc2N(C)C)on1	–	–	–	–	–	> 17 µM	17 µM	–	–	–	0.2 µM (≈ 0.0715 µg/mL)	–	–	–	–	–	–	–	–	–	–
Cc1cc(CCCCCOc2ccc(C3=NCCO3)cc2C(C)C)on1	–	–	–	–	–	> 50 µM	2.2 µM	–	–	–	0.2 µM (≈ 0.0713 µg/mL)	–	–	–	–	–	–	–	–	–	–
Cc1cc(CCCCCOc2ccc(C3=NCCO3)cc2N)on1	–	–	–	–	–	7 µM (≈ 2.31 µg/mL)	19 µM	–	–	–	0.91 µM (≈ 0.3 µg/mL)	–	–	–	–	–	–	–	–	2.83	–
C=CCc1cc(C2=NCCO2)ccc1OCCCCCc1cc(C)no1	1.6 µM (≈ 0.567 µg/mL)	1.1 µM (≈ 0.39 µg/mL)	0.8 µM (≈ 0.284 µg/mL)	0.4 µM (≈ 0.142 µg/mL)	1.7 µM (≈ 0.603 µg/mL)	1.1 µM (≈ 0.39 µg/mL)	8.8 µM	0.5 µM (≈ 0.177 µg/mL)	3.4 µM (≈ 1.21 µg/mL)	0.08 µM (≈ 0.0284 µg/mL)	0.08 µM (≈ 0.0284 µg/mL)	0.4 µM (≈ 0.142 µg/mL)	3.4 µM (≈ 1.21 µg/mL)	0.6 µM (≈ 0.213 µg/mL)	1.4 µM (≈ 0.496 µg/mL)	2.1 µM (≈ 0.744 µg/mL)	2.1 µM (≈ 0.744 µg/mL)	0.1 µM (≈ 0.0354 µg/mL)	3.4 µM (≈ 1.21 µg/mL)	4.93	–
C=Cc1cc(C2=NCCO2)ccc1OCCCCCc1cc(C)no1	0.7 µM (≈ 0.238 µg/mL)	0.4 µM (≈ 0.136 µg/mL)	0.1 µM (≈ 0.034 µg/mL)	0.09 µM (≈ 0.0306 µg/mL)	2.4 µM (≈ 0.817 µg/mL)	0.8 µM (≈ 0.272 µg/mL)	18 µM	0.5 µM (≈ 0.17 µg/mL)	1.7 µM (≈ 0.579 µg/mL)	0.2 µM (≈ 0.0681 µg/mL)	0.2 µM (≈ 0.0681 µg/mL)	1.2 µM (≈ 0.409 µg/mL)	1.3 µM (≈ 0.443 µg/mL)	0.1 µM (≈ 0.034 µg/mL)	1.2 µM (≈ 0.409 µg/mL)	1.6 µM (≈ 0.545 µg/mL)	1.6 µM (≈ 0.545 µg/mL)	0.3 µM (≈ 0.102 µg/mL)	1.7 µM (≈ 0.579 µg/mL)	4.65	–
Cc1cc(CCCCCOc2ccc(C3=NCCO3)cc2C(F)(F)F)on1	0.2 µM (≈ 0.0765 µg/mL)	0.2 µM (≈ 0.0765 µg/mL)	0.3 µM (≈ 0.115 µg/mL)	0.03 µM (≈ 0.0115 µg/mL)	1.8 µM (≈ 0.688 µg/mL)	0.4 µM (≈ 0.153 µg/mL)	3.4 µM	0.07 µM (≈ 0.0268 µg/mL)	3 µM (≈ 1.15 µg/mL)	0.03 µM (≈ 0.0115 µg/mL)	0.03 µM (≈ 0.0115 µg/mL)	1.1 µM (≈ 0.421 µg/mL)	0.2 µM (≈ 0.0765 µg/mL)	0.2 µM (≈ 0.0765 µg/mL)	0.4 µM (≈ 0.153 µg/mL)	1.1 µM (≈ 0.421 µg/mL)	0.03 µM (≈ 0.0115 µg/mL)	0.04 µM (≈ 0.0153 µg/mL)	0.2 µM (≈ 0.0765 µg/mL)	4.38	–
COc1cc(C2=NCCO2)ccc1OCCCCCc1cc(C)no1	0.6 µM (≈ 0.207 µg/mL)	1 µM (≈ 0.344 µg/mL)	0.2 µM (≈ 0.0689 µg/mL)	0.2 µM (≈ 0.0689 µg/mL)	1 µM (≈ 0.344 µg/mL)	4.5 µM (≈ 1.55 µg/mL)	37 µM	0.8 µM (≈ 0.276 µg/mL)	1.7 µM (≈ 0.585 µg/mL)	0.3 µM (≈ 0.103 µg/mL)	0.3 µM (≈ 0.103 µg/mL)	0.4 µM (≈ 0.138 µg/mL)	14 µM (≈ 4.82 µg/mL)	0.7 µM (≈ 0.241 µg/mL)	6.7 µM (≈ 2.31 µg/mL)	1.9 µM (≈ 0.654 µg/mL)	1.9 µM (≈ 0.654 µg/mL)	1.8 µM (≈ 0.62 µg/mL)	–	3.44	IA (rhinovirus A25 [6]): inactive
Cc1cc(CCCCCCCOc2ccc(C3=NCCO3)cc2Cl)on1	–	–	–	–	–	2.3 µM (≈ 0.867 µg/mL)	17 µM	–	–	–	0.1 µM (≈ 0.0377 µg/mL)	–	–	–	–	2.8 µM (≈ 1.06 µg/mL)	–	–	–	–	–
Cc1cc(CCCCCOc2ccc(C3=NCCO3)cc2C(C)(C)C)on1	–	–	–	–	–	–	8.4 µM	–	–	–	–	–	–	–	–	–	–	–	–	–	MIC (rhinovirus A2 [11]): inactive
